A short description of data set [1]: Metabolic stability in mouse plasma assessed as half life at 5 uM measured upto 24 hrs by LC-HRMS analysis. The format is ADME, cell-free. In outline:
(§1)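 Conjugates at 5 μM were incubated in human or mouse plasma at 37 °C, in duplicate. Samples were taken at t0, 0.25, 0.5, 1, 2, 4 and 24 h and quenched with 1 % formic acid in MeCN (2× volume). After centrifugation (14000 rpm, 4 °C), supernatants were diluted 1:1 with water and analysed by LC-HRMS.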

Data set [2] is described as follows: Cytotoxicity against human MDA-MB-231 cells assessed as inhibition of cell growth incubated for 72 hrs and followed by treated with compound continued incubation for further 72 hrs (double treatment) after retreatment of compound by CellTiter 96 aqueous assay. The format is toxicity, cell-based. The method in brief: (§2)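 PC-3 or MDA-MB-231 cells were treated the day after seeding with serial dilutions, from 2000 nM for conjugates and 100 nM for MMAE, for 72 h. Then the assay was stopped, or run 72 h more after a medium change (single) or re-treatment (double). Controls got 0.05 % DMSO. Read-out was MTS absorbance at 490 nm after 90 min. IC50 by non-linear regression; ≥2 experiments, triplicates.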

Data set [3] is described as follows: Metabolic stability in human plasma assessed as half life at 5 uM measured upto 24 hrs by LC-HRMS analysis. The format is ADME, cell-free. In outline: as §1
Data set [4] can be described thus: Cytotoxicity against human cells MDA-MB-231 assessed as inhibition of cell growth incubated for 72 hrs by CellTiter 96 aqueous assay. The format is toxicity, cell-based. The settings on record: MDA-MB-231 cells. In outline: as §2
Data set [5] in a line: Cytotoxicity against human PC-3 cells assessed as inhibition of cell growth incubated for 72 hrs and followed by treated with compound continued incubation for further 72 hrs (double treatment) after retreatment of compound by CellTiter 96 aqueous assay. The format is toxicity, cell-based. In outline: as §2
Data set [6] can be described thus: Cytotoxicity against human MDA-MB-231 cells assessed as inhibition of cell growth incubated with compound for 72 hrs followed by further incubated for 72 hrs (single treatment) by CellTiter 96 aqueous assay. The format is toxicity, cell-based. In outline: as §2
Data set [7] is described as follows: Cytotoxicity against human PC-3 cells assessed as inhibition of cell growth incubated with compound for 72 hrs followed by further incubated for 72 hrs (single treatment) by CellTiter 96 aqueous assay. The format is toxicity, cell-based. In outline:
as §2

A short description of data set [8]: Cytotoxicity against human PC-3 cells assessed as inhibition of cell growth incubated for 72 hrs by CellTiter 96 aqueous assay. The format is toxicity, cell-based. The method in brief: as §2
A short description of data set [9]: Displacement of 125 I- [Tyr4] from bombesin receptor 1 (unknown origin) assessed as inhibition by radioligand competitive binding assay. The arrangement: species or system Homo sapiens.
Data set [10] deals with T1, Bombesin receptor subtype-3 (Homo sapiens, UniProt P32247).
T1 sequence (P32247 whole entry): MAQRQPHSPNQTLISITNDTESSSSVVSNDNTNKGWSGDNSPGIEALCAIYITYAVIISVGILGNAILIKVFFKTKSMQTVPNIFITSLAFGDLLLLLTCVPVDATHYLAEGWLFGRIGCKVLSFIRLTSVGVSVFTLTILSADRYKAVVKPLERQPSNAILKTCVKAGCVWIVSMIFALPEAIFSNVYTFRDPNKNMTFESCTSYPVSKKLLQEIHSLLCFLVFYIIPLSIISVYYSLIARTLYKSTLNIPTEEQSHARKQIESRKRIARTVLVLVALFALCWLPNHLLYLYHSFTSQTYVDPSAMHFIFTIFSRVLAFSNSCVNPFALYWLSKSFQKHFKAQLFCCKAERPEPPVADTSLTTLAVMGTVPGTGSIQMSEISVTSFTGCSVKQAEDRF
As to the kind of experiment: Displacement of 125 I- [Tyr4] from bombesin receptor 3 (unknown origin) assessed as inhibition by radioligand competitive binding assay.

Data set [11] has as its target Gastrin-releasing peptide receptor (Homo sapiens, UniProt P30550). As to the kind of experiment: Displacement of 125 I- [Tyr4] from bombesin receptor 2 (unknown origin) assessed as inhibition by radioligand competitive binding assay.

Gastrin-releasing peptide receptor, sequence (P30550 whole entry): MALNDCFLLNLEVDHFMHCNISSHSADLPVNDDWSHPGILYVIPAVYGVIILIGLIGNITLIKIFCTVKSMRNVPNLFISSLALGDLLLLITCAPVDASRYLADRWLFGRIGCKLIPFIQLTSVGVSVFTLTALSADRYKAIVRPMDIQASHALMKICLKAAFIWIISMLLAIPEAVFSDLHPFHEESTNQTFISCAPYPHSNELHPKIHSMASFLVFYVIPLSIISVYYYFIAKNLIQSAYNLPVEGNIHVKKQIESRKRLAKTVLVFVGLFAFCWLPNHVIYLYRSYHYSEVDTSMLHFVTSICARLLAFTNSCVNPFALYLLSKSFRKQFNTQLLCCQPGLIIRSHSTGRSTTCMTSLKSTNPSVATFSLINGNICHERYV

As a reminder, the half-life is the time in which the quantity being followed falls by half. One may read the IC50 as the concentration at which inhibition is half-maximal. Take `CC[C@H](C)[C@@H]([C@@H](CC(=O)N1CCC[C@H]1[C@H](OC)[C@@H](C)C(=O)N[C@H](C)[C@@H](O)c1ccccc1)OC)N(C)C(=O)[C@@H](NC(=O)[C@H](C(C)C)N(C)C(=O)OCc1ccc(NC(=O)[C@H](CCCNC(N)=O)NC(=O)[C@@H](NC(=O)CCCCCN2C(=O)CC(SC[C@H](NC(C)=O)C(=O)N[C@H](Cc3ccccc3)C(=O)N[C@@H](CCC(N)=O)C(=O)N[C@@H](Cc3c[nH]c4ccccc34)C(=O)N[C@@H](C)C(=O)N[C@H](C(=O)NCC(=O)N[C@@H](Cc3c[nH]cn3)C(=O)N[C@@H](CC(C)C)[C@@H](O)CC(=O)N[C@@H](CC(C)C)C(N)=O)C(C)C)C2=O)C(C)C)cc1)C(C)C` (stereo partly drawn): the half-life at 5 µM in data set [1] is 0.12 h; in [3], 8.2 h. The IC50 at 144 h came to 155 nM in data set [2], 92.1 nM in data set [5], 202 nM in [6] and 101 nM in data set [7]. Further, the IC50 at 72 h in data set [4] was 888 nM; in [8] it was 718 nM.

Turning to `CC(=O)N[C@@H](CS)C(=O)N[C@H](Cc1ccccc1)C(=O)N[C@@H](CCC(N)=O)C(=O)N[C@@H](Cc1c[nH]c2ccccc12)C(=O)N[C@@H](C)C(=O)N[C@H](C(=O)NCC(=O)N[C@@H](Cc1c[nH]cn1)C(=O)N[C@@H](CC(C)C)[C@@H](O)CC(=O)N[C@@H](CC(C)C)C(N)=O)C(C)C`, the IC50 is more than 10000 nM in data set [9], more than 1000 nM in data set [10] and 20.5 nM in [11]. The half-life at 5 µM in data set [1] and in [3] was not below 5 h throughout.

Values taken from ChEMBL document CHEMBL6071141, “In vitro and in vivo evaluation of Bombesin-MMAE conjugates for targeted tumour therapy” (Eur J Med Chem, 2024).
